# Substitutions are numbered along the chain they refer to.
# Key:
# [1] = molecular target: T1, KDM4A N198A mutant (Homo sapiens, UniProt O75164, N198A); experiment: MALDI demethylase assay, H3K9me3 substrate peptide, N198A mutant; type: biochemical
# T1 sequence (O75164 1-1064 N198A): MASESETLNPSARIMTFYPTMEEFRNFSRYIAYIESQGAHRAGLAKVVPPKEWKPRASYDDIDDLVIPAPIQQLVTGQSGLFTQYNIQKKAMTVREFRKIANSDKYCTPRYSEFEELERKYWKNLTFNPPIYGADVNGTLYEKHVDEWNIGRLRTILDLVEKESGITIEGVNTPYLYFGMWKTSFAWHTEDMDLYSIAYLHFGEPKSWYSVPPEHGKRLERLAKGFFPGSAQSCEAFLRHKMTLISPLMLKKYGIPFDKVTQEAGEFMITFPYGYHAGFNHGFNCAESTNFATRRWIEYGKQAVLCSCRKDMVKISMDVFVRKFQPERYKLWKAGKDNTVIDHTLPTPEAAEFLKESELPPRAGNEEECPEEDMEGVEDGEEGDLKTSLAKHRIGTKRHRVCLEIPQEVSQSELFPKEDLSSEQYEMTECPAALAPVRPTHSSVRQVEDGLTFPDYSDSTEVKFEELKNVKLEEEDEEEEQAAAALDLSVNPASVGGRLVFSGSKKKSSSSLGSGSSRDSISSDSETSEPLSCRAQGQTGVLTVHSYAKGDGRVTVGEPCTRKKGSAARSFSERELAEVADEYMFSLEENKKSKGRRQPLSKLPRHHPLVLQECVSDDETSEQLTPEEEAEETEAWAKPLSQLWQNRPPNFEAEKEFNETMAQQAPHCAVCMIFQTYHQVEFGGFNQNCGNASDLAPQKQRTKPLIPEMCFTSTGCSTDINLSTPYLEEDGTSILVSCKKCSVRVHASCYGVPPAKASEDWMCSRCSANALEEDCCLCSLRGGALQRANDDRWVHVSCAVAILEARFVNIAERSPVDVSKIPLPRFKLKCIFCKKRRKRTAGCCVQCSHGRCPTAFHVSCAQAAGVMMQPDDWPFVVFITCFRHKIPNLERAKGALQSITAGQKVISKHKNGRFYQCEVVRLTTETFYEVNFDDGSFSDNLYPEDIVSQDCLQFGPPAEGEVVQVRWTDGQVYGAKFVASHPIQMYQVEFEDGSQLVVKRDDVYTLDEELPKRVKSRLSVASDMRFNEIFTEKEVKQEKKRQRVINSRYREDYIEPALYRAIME
# [2] = molecular target: 2KG-dependent enzymes; settings: broad-spectrum inhibitors of 2KG-dependent enzymes; cited from earlier work
# [3] = molecular target: T2, KDM4A S288G mutant (Homo sapiens, UniProt O75164, S288G); experiment: MALDI demethylase assay, H3K9me3 substrate peptide, S288G mutant; type: biochemical
# T2 sequence (O75164 1-1064 S288G): T1 sequence (O75164 1-1064 N198A) with A198N, S288G
# Method in brief: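 KDM4A mutant demethylation of H3K9me3 peptide, read by MALDI-MS and expressed as % inhibition of demethylase activity, with wild type and the four active-site mutants run under the same conditions. The 2KG cofactor was cut from the 1 mM of the initial activity assay to 50 μM, about 3–4-fold above the enzymes' 2KG KM. KM came from an FDH/NAD+-coupled NADH fluorescence assay.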
# [4] = scaffold test under the optimized assay conditions (50 μM 2KG), Figure S7
# [5] = 100 μM compound, 50 μM 2KG, MALDI-MS
smiles,measurement,setting,value
"O=C(O)c1ccc(O)c2ncccc12 [IOX1, 5-carboxy-8-hydroxyquinone]",inhibition of demethylase activity,[1]; [4],inhibited
same,IC50,[2],micromolar range
same,inhibition of demethylase activity,[3]; [4],inhibited
"O=C(O)CNC(=O)C(=O)O [compound 2, N-oxalylglycine]",inhibition of demethylase activity,[1]; [5],significantly inhibited
same,inhibition of demethylase activity,[1]; [4],inhibited
same,IC50,[2],micromolar range
same,inhibition of demethylase activity,[3]; [5],significantly inhibited
same,inhibition of demethylase activity,[3]; [4],inhibited
